# From ChEMBL document CHEMBL1135539, “Synthesis of ketone analogues of prolyl and pipecolyl ester FKBP12 ligands” (J Med Chem, 2002)
# Experiments:
# [1] = target: Peptidyl-prolyl cis-trans isomerase FKBP1A (Rattus norvegicus, UniProt Q62658); experiment: In vitro inhibition of rotamase activity of FK506 binding protein 12
# Mus musculus [2] = experiment: Post-MPTP % recovery of striatal dopaminergic innervation relative to MPTP-treated mice after peroral administration at dose of 10 mg/kg; type: functional, organism-based; set-up: dose 10 mg/kg
# How it was run: (§1)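 Mice lesioned with the dopaminergic neurotoxin MPTP, following an earlier-described protocol. The endpoint is striatal dopaminergic innervation. Drug is given either concurrently with MPTP or after the lesion. Values are expressed as % recovery relative to MPTP-lesioned animals that received no test drug.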
# Mus musculus [3] = experiment: Concurrent % recovery of striatal dopaminergic innervation relative to MPTP-treated mice after subcutaneous administration at dose of 4 mg/kg.; type: functional, organism-based; set-up: dose 4 mg/kg; how it was run: as §1
# Peptidyl-prolyl cis-trans isomerase FKBP1A, sequence (Q62658 whole entry): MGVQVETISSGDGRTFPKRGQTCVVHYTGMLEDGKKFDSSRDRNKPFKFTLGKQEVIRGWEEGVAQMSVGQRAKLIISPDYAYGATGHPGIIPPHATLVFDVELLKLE
Compound,Ki [1],Recovery (Mus musculus [2]),Recovery (Mus musculus [3])
CCC(C)(C)C(=O)C(=O)N1CCC[C@H]1C(=O)CCCC(c1ccc(F)cc1)c1ccc(F)cc1,460 nM,54%,41%
CCC(C)(C)C(=O)C(=O)N1CCC[C@H]1C(=O)OCCCc1cccnc1 [GPI-1046],7.5 nM,35%,39%
CCC(C)(C)C(=O)C(=O)N1CCC[C@H]1C(=O)CCCCc1c(F)c(F)c(C(F)(F)F)c(F)c1F,130 nM,27%,7%
O=C(C(=O)N1CCC[C@H]1C(=O)CCCCc1ccccc1)C1CCCCC1,310 nM,62.2%,37.6%
CCCCC(=O)[C@@H]1CCCN1C(=O)C(=O)C(C)(C)CC,2000 nM,–,–
O=C(C(=O)N1CCC[C@H]1C(=O)CCCCc1ccccc1)c1ccccc1,10000 nM,–,–
CCC(C)(C)C(=O)C(=O)N1CCC[C@H]1C(=O)CCCCc1ccc(O)cc1,240 nM,33.5%,–
CCC(C)(C)C(=O)C(=O)N1CCC[C@H]1C(=O)CCCCc1cccnc1,–,34%,38%
CCCCC(=O)[C@@H]1CCCCN1C(=O)C(=O)C(C)(C)CC,3400 nM,–,–

# Further lines, with some results ahead:
Ki [1],Compound,Recovery (Mus musculus [2]),Recovery (Mus musculus [3])
180 nM,CC(C)(C)C(=O)C(=O)N1CCC[C@H]1C(=O)CCCc1ccccc1,35%,34%
790 nM,CCC(C)(C)C(=O)C(=O)N1CCCC[C@H]1C(=O)CCCCc1ccccc1,–,–
30 nM,CCC(C)(C)C(=O)C(=O)N1CCC[C@H]1C(=O)CCCCc1ccccc1,–,22.5%
10000 nM,CCC(C)(C)C(=O)C(=O)N1CCCC[C@H]1C(=O)CCCc1ccccc1,–,–
3000 nM,CCC(C)(C)C(=O)C(=O)N1CCCC[C@H]1C(=O)CCCCCc1ccccc1,–,46.3%
3800 nM,CCC(C)(C)C(=O)C(=O)N1CCC[C@H]1C(=O)CCCCCc1ccccc1,48%,46%
900 nM,CCC(C)(C)C(=O)C(=O)N1CCCC[C@H]1C(=O)CCCCCc1cccnc1,–,–
290 nM,CC(C)(C)C(=O)C(=O)N1CCCC[C@H]1C(=O)CCCCCc1ccccc1,36%,50%
